# Legend:
# Type in all cases: functional
# Enterococcus faecium [1] = assay: Antibacterial activity against Enterococcus faecium 09-4 after 18 hrs by two fold serial dilution method; conditions: 09-4, 18 h
# Method in brief: (§1)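 Agar two-fold serial dilution in melted Mueller-Hinton agar, final concentrations 128 down to 0.008 μg/mL. Plates inoculated with 10⁴ cfu and incubated at 35 °C for 18 h. MIC taken as the lowest concentration giving no visible growth on the plate.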
# Streptococcus pneumoniae = assay: Antibacterial activity against Streptococcus pneumoniae 10-1 after 18 hrs by two fold serial dilution method; conditions: 10-1, 18 h; method in brief: as §1
# Enterococcus faecium [2] = assay: Antibacterial activity against Enterococcus faecium 09-1 after 18 hrs by two fold serial dilution method; conditions: 09-1, 18 h; method in brief: as §1
# Klebsiella pneumoniae [3] = assay: Antibacterial activity against Klebsiella pneumoniae 10-3 infected KM mouse systemic infection model assessed as decrease in mouse mortality administered orally twice after 1 and 4 hrs post infection measured up to 7 days; conditions: 10-3, po
# Method in brief: (§2)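 Strains grown on MH agar at 35 °C for 18 h, suspended in gastric mucin. Male KM mice (19–21 g), groups of 10, infected intraperitoneally with 0.5 mL at 5–10× MLD. Four oral dose levels per drug at 1 and 4 h post infection. Mortality followed 7 days; ED50 with 95% confidence limits by Bliss method.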
# Staphylococcus aureus [4] = assay: Antibacterial activity against methicillin-sensitive Staphylococcus aureus 10-1 after 18 hrs by two fold serial dilution method; conditions: 10-1, 18 h; method in brief: as §1
# Klebsiella pneumoniae [5] = assay: Antibacterial activity against Klebsiella pneumoniae 10-3 after 18 hrs by two fold serial dilution method; conditions: 10-3, 18 h; method in brief: as §1
# [6] = tested on: Staphylococcus epidermidis; assay: Antibacterial activity against methicillin-sensitive Staphylococcus epidermidis 10-1 after 18 hrs by two fold serial dilution method; conditions: 10-1, 18 h; method in brief: as §1
# Enterococcus faecalis [7] = assay: Antibacterial activity against Enterococcus faecalis 09-2 after 18 hrs by two fold serial dilution method; conditions: 09-2, 18 h; method in brief: as §1
# Enterococcus faecium [8] = assay: Antibacterial activity against Enterococcus faecium 09-3 after 18 hrs by two fold serial dilution method; conditions: 09-3, 18 h; method in brief: as §1
# Staphylococcus aureus [9] = assay: Antibacterial activity against methicillin-resistant Staphylococcus aureus 10-1 after 18 hrs by two fold serial dilution method; conditions: 10-1, 18 h
# Method in brief: (§3)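 Agar two-fold serial dilution in melted Mueller-Hinton agar, 128 to 0.008 μg/mL. Plates inoculated with 10⁴ cfu, incubated 35 °C for 18 h. MIC taken as lowest concentration giving no visible growth on the plate.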
# [10] = tested on: Staphylococcus epidermidis; assay: Antibacterial activity against methicillin-sensitive Staphylococcus epidermidis 10-2 after 18 hrs by two fold serial dilution method; conditions: 10-2, 18 h; method in brief: as §1
# Enterococcus faecium [11] = assay: Antibacterial activity against Enterococcus faecium 09-5 after 18 hrs by two fold serial dilution method; conditions: 09-5, 18 h; method in brief: as §1
# Staphylococcus aureus [12] = assay: Antibacterial activity against methicillin-sensitive Staphylococcus aureus 10-4 after 18 hrs by two fold serial dilution method; conditions: 10-4, 18 h; method in brief: as §1
# Staphylococcus aureus [13] = assay: Antibacterial activity against methicillin-resistant Staphylococcus aureus 10-3 after 18 hrs by two fold serial dilution method; conditions: 10-3, 18 h; method in brief: as §3
# Klebsiella pneumoniae [14] = assay: Antibacterial activity against Klebsiella pneumoniae 09-2 after 18 hrs by two fold serial dilution method; conditions: 09-2, 18 h; method in brief: as §1
# Pseudomonas aeruginosa [15] = assay: Antibacterial activity against Pseudomonas aeruginosa 10-1 infected KM mouse systemic infection model assessed as decrease in mouse mortality administered orally twice after 1 and 4 hrs post infection measured up to 7 days; conditions: 10-1, po; method in brief: as §2
# Staphylococcus aureus [16] = assay: Antibacterial activity against methicillin-resistant Staphylococcus aureus 10-2 infected KM mouse systemic infection model assessed as decrease in mouse mortality administered orally twice after 1 and 4 hrs post infection measured up to 7 days; conditions: 10-2, po; method in brief: as §2
# Enterococcus faecium [17] = assay: Antibacterial activity against Enterococcus faecium 09-6 after 18 hrs by two fold serial dilution method; conditions: 09-6, 18 h; method in brief: as §1
# Staphylococcus aureus [18] = assay: Antibacterial activity against methicillin-sensitive Staphylococcus aureus 10-5 after 18 hrs by two fold serial dilution method; conditions: 10-5, 18 h; method in brief: as §1
# [19] = tested on: Staphylococcus epidermidis; assay: Antibacterial activity against methicillin-resistant Staphylococcus epidermidis 10-2 after 18 hrs by two fold serial dilution method; conditions: 10-2, 18 h; method in brief: as §3
# [20] = tested on: Staphylococcus epidermidis; assay: Antibacterial activity against methicillin-resistant Staphylococcus epidermidis 10-4 infected KM mouse systemic infection model assessed as decrease in mouse mortality administered orally twice after 1 and 4 hrs post infection measured up to 7 days; conditions: 10-4, po; method in brief: as §2
# Enterococcus faecium [21] = assay: Antibacterial activity against Enterococcus faecium 09-2 after 18 hrs by two fold serial dilution method; conditions: 09-2, 18 h; method in brief: as §1
# Pseudomonas aeruginosa [22] = assay: Antibacterial activity against Pseudomonas aeruginosa 10-1 after 18 hrs by two fold serial dilution method; conditions: 10-1, 18 h; method in brief: as §1
# Enterococcus faecalis [23] = assay: Antibacterial activity against Enterococcus faecalis 09-1 after 18 hrs by two fold serial dilution method; conditions: 09-1, 18 h; method in brief: as §1
# Staphylococcus aureus [24] = assay: Antibacterial activity against Staphylococcus aureus ATCC 25923 after 18 hrs by two fold serial dilution method; conditions: ATCC 25923, 18 h; method in brief: as §1
# Staphylococcus aureus [25] = assay: Antibacterial activity against methicillin-sensitive Staphylococcus aureus 10-2 after 18 hrs by two fold serial dilution method; conditions: 10-2, 18 h; method in brief: as §1
# Staphylococcus aureus [26] = assay: Antibacterial activity against methicillin-sensitive Staphylococcus aureus 10-3 after 18 hrs by two fold serial dilution method; conditions: 10-3, 18 h; method in brief: as §1
# Klebsiella pneumoniae [27] = assay: Antibacterial activity against Klebsiella pneumoniae 10-1 after 18 hrs by two fold serial dilution method; conditions: 10-1, 18 h; method in brief: as §1
# Escherichia coli [28] = assay: Antibacterial activity against Escherichia coli 10-2 infected KM mouse systemic infection model assessed as decrease in mouse mortality administered orally twice after 1 and 4 hrs post infection measured up to 7 days; conditions: 10-2, po; method in brief: as §2
# Staphylococcus aureus [29] = assay: Antibacterial activity against methicillin-resistant Staphylococcus aureus 10-4 after 18 hrs by two fold serial dilution method; conditions: 10-4, 18 h; method in brief: as §3
# Escherichia coli [30] = assay: Antibacterial activity against Escherichia coli 09-3 after 18 hrs by two fold serial dilution method; conditions: 09-3, 18 h; method in brief: as §1
# [31] = tested on: Staphylococcus epidermidis; assay: Antibacterial activity against methicillin-resistant Staphylococcus epidermidis 10-4 after 18 hrs by two fold serial dilution method; conditions: 10-4, 18 h; method in brief: as §3
# Pseudomonas aeruginosa [32] = assay: Antibacterial activity against Pseudomonas aeruginosa 10-2 after 18 hrs by two fold serial dilution method; conditions: 10-2, 18 h; method in brief: as §1
# [33] = tested on: Staphylococcus epidermidis; assay: Antibacterial activity against methicillin-resistant Staphylococcus epidermidis 10-1 after 18 hrs by two fold serial dilution method; conditions: 10-1, 18 h; method in brief: as §3
compound,measurement,setting,value
O=C(O)c1cn(C2CC2)c2cc(N3CCNCC3)c(F)cc2c1=O [CIPROFLOXACIN],MIC,Enterococcus faecium [1],0.5 µg/mL
same,MIC,Streptococcus pneumoniae,0.03 µg/mL
same,MIC,Enterococcus faecium [2],> 128 µg/mL
same,ED50,Klebsiella pneumoniae [3],87.5 mg/kg
same,MIC,Staphylococcus aureus [4],0.015 µg/mL
same,MIC,Klebsiella pneumoniae [5],0.25 µg/mL
same,MIC,[6],8 µg/mL
same,MIC,Enterococcus faecalis [7],64 µg/mL
same,MIC,Enterococcus faecium [8],128 µg/mL
same,MIC,Staphylococcus aureus [9],> 128 µg/mL
same,MIC,[10],64 µg/mL
same,MIC,Enterococcus faecium [11],64 µg/mL
same,MIC,Staphylococcus aureus [12],0.06 µg/mL
same,MIC,Staphylococcus aureus [13],> 128 µg/mL
same,MIC,Klebsiella pneumoniae [14],32 µg/mL
same,ED50,Pseudomonas aeruginosa [15],111 mg/kg
same,ED50,Staphylococcus aureus [16],15.9 mg/kg
same,MIC,Enterococcus faecium [17],0.5 µg/mL
same,MIC,Staphylococcus aureus [18],0.03 µg/mL
same,MIC,[19],8 µg/mL
same,ED50,[20],24.5 mg/kg
same,MIC,Enterococcus faecium [21],> 128 µg/mL
same,MIC,Pseudomonas aeruginosa [22],0.06 µg/mL
same,MIC,Enterococcus faecalis [23],64 µg/mL
same,MIC,Staphylococcus aureus [24],0.25 µg/mL
same,MIC,Staphylococcus aureus [25],64 µg/mL
same,MIC,Staphylococcus aureus [26],0.06 µg/mL
same,MIC,Klebsiella pneumoniae [27],0.06 µg/mL
same,ED50,Escherichia coli [28],4 mg/kg
same,MIC,Staphylococcus aureus [29],> 128 µg/mL
same,MIC,Escherichia coli [30],64 µg/mL
same,MIC,[31],8 µg/mL
same,MIC,Pseudomonas aeruginosa [32],> 128 µg/mL
same,MIC,[33],16 µg/mL
